The full list was thinned out, with hits kept by preference.
D1 allo mod – D1 CRE-luciferase signal change, two-sided – cell-based, HEK293 D1, dopamine EC30, D1 allosteric modulator project, primary screen | D(1A) dopamine receptor (Homo sapiens), P21728 | hit rate 5.9% among 58,000 | B-score at 10 µM | dopamine EC30 potentiation; actives deviate in either direction;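 active means luminescence count or its row- and column-corrected plate score outside the 99.7% band of the plate's sample wells, on either side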
hDAT+cocaine – changed hDAT dopamine uptake under cocaine IC80, either direction, primary screen, cocaine antagonist project, cell-based, LLC-PK1 hDAT, [14C]-dopamine uptake, MLSMR. Sodium-dependent dopamine transporter (Homo sapiens), Q01959. LLC-PK1 hDAT cells, [14C]-dopamine uptake with cocaine IC80; actives deviate in either direction. B-score at 10 µM. hit rate 1.3% among 110,000;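 active means Z score or B-score, a plate-position-corrected score, falls beyond the plate's 99.7% confidence bounds, in either direction; inactive means both scores lie inside the 99.7% bounds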;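 further: scored against the spread of the other compound wells on the same plate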
Target sequence (Q01959 whole entry, looked up): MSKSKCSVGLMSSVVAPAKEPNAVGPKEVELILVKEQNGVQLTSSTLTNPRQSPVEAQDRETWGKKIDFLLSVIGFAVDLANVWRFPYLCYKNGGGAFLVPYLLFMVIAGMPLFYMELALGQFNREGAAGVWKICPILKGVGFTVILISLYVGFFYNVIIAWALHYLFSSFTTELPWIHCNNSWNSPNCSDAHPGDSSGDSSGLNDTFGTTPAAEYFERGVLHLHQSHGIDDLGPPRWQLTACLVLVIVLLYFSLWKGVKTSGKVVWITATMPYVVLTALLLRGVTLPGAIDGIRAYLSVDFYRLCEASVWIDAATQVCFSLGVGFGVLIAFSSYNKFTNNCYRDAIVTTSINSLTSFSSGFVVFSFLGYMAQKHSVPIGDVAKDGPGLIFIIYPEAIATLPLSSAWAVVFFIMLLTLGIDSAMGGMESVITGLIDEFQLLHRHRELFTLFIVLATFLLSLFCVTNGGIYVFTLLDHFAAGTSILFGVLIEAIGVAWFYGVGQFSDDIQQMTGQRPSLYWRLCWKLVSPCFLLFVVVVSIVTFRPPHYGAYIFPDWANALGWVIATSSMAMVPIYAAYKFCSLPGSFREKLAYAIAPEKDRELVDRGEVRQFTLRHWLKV
AP complement – alternative complement pathway inhibitors, primary screen, biochemical, ELISA, human serum, orthogonally pooled compounds; LPS-coated ELISA, C3 deposition; tested in compound mixtures; inhibition, % at 5 µM; hit rate 0.08% among 62,000;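 active means inhibition above 30% in each of the two pooled mixtures holding the compound, so the lower value exceeds 30%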;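 further: 0% = serum in Mg-EGTA without compound and 100% = EDTA serum blank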
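Assay system: Human serum alternative complement pathway, C3 deposition on LPS-coated wells | Incubation: 1 h serum-compound exposure at 37 °C | Doses: 5 µM per compound in ten-compound mixtures | Read-out: Percent inhibition | Technique: ELISA with HRP anti-human C3 antibody, TMB substrate, absorbance 450 nm | Replication: Two pool placements per compound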
Calb biofilm kill – clotrimazole potentiators killing Candida biofilms, primary screen, with clotrimazole, Alamar Blue; inhibition, % at 6 µM; hit rate 0.14% among 85,000; C. albicans biofilm + clotrimazole;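 active means inhibition above 20%; inactive means inhibition below 20%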;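 further: preformed 24 hr biofilms exposed to compound for 48 hr; 0% = biofilm without compound and 100% = blank killed by clotrimazole plus chlorhexidine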
MMP13 inh – human MMP13 inhibitors, primary screen, biochemical, FRET peptide cleavage; MMP-13 fTHP FRET cleavage, Mca fluorescence; inhibition, % at 4 µM; hit rate 0.07% among 65,000;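 active means inhibition above the mean of compound-free control plate wells plus 3 SD, cut at about 14% in these data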;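 further: 0% = DMSO wells and 100% = wells with reference MMP-13 inhibitor after basal subtraction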
D1 mod confirm – D1 receptor positive allosteric modulators, retest, confirmation, cell-based, HEK293 D1, CRE-luciferase, duplicate | shares compounds with D1 allo mod | dopamine EC30 potentiation; active compounds read high | luminescence at 10 µM | hit rate 88% among 2,200 | AID 642, 2007;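 active means luminescence in either of two replicates above the same-plate mean plus 3 SD of the low-dose dopamine control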
D1 ag no DA – D1 receptor agonism without dopamine, confirmation, mechanism study for D1 allosteric modulator project, cell-based, HEK293 D1, CRE-luciferase, secondary assay 1; shares compounds with D1 allo mod; luminescence at 10 µM; luminescence, no dopamine; active compounds read high; AID 646, 2007; hit rate 0.8% among 1,900; in the data active means luminescence above about 3900
Isoprot counter – counter-screen for D1 modulators: isoproterenol response in HEK293 cells; shares compounds with D1 allo mod; HEK293 D1 CRE-luciferase, isoproterenol EC30 counter-screen; active compounds read high; luminescence at 10 µM; hit rate 63% among 2,200; AID 647;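 active means luminescence in either replicate above plate mean of wells with a partly effective reference agonist dose plus 3 SD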;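 further: isoproterenol raises cAMP through native beta-adrenoceptor Gs so signal bypasses D1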
Active calls of the source: *.

How did CCOC(=O)c1nn(-c2ccc(C)c(C)c2)c(=O)c2c(N)scc12 do in these assays?
hDAT+cocaine: -0.789; Calb biofilm kill: 3.4

How did COc1ccc(OC)c(N=c2oc3cc(O)ccc3cc2C(N)=O)c1 do in these assays?
D1 allo mod: -1.6; hDAT+cocaine: -1.61; AP complement: -2.7; Calb biofilm kill: 5.0; MMP13 inh: -195.8

What do the screens show for `N#Cc1nc(-c2ccc(F)cc2)oc1NCc1ccccc1`?
D1 allo mod: 5.66*; hDAT+cocaine: 0.0305; AP complement: 24.4; Calb biofilm kill: 0.5; MMP13 inh: -106.0; D1 mod confirm: 8092*; D1 ag no DA: 1668; Isoprot counter: 2912

Results for COc1cc(-c2nc(S(=O)(=O)c3ccccc3)c(N3CCOCC3)o2)cc(OC)c1OC ?
D1 allo mod: 5.08*; hDAT+cocaine: -0.209; AP complement: 10.6; Calb biofilm kill: 5.5; MMP13 inh: 1.8; D1 mod confirm: 11504*; D1 ag no DA: 1656; Isoprot counter: 5088*

What do the screens show for `O=C(CSc1nc2ccccc2o1)Nc1nc2ccc(Br)cc2s1`?
hDAT+cocaine: 0.551

What do the screens show for `O=C1Nc2cc(Cl)ccc2Nc2cscc21`?
hDAT+cocaine: -0.709

What do the screens show for `COc1ccc(CN2C(=O)c3cccnc3C2Nc2ccc(OC)c(Cl)c2)cc1` (stereo unspecified)?
D1 allo mod: 7.61*; hDAT+cocaine: 2.2; AP complement: 16.1; Calb biofilm kill: -1.7; MMP13 inh: 6.5; D1 mod confirm: 13912*; Isoprot counter: 3308*

Results for COC/C=C/C1=CC2=CC(=O)C(C)(OC(=O)c3cnc4ccccc4n3)C(=O)C2=CN1CCc1c[nH]c2ccccc12 (stereo unspecified) ?
hDAT+cocaine: -2.3

What do the screens show for `CCOC(=O)c1ccccc1Nc1cc(C)nc2nc(C)nn12`?
D1 allo mod: 1.83*; hDAT+cocaine: 0.215; AP complement: 13.0; Calb biofilm kill: 0.4; MMP13 inh: -0.6; D1 mod confirm: 10192*; D1 ag no DA: 1536; Isoprot counter: 4012*

What do the screens show for `OCCNc1nc(C2CC2)nc2c1nnn2Cc1ccccc1Cl`?
D1 allo mod: 8.9*; hDAT+cocaine: -0.456; AP complement: 16.7; Calb biofilm kill: 4.5; MMP13 inh: 0.9; D1 mod confirm: 14928*; D1 ag no DA: 1728; Isoprot counter: 2932

What do the screens show for `C=CCNc1nc(NCC)nc(N2CCOCC2)n1`?
hDAT+cocaine: 0.0324; Calb biofilm kill: 4.6

Results for CCCc1nc2oc3c(NCC4CCCO4)ncnc3c2c2c1COC(C)(C)C2 (stereo unspecified) ?
D1 allo mod: 14.8*; hDAT+cocaine: 1.36; AP complement: 11.0; Calb biofilm kill: 10.5; MMP13 inh: -20.2; D1 mod confirm: 19660*; Isoprot counter: 4428*

How did NC(=O)C1CCN(c2nc(C3CC3)nc3c2nnn3Cc2ccccc2)CC1 do in these assays?
D1 allo mod: 14.8*; hDAT+cocaine: -0.345; AP complement: -9.3; Calb biofilm kill: 9.6; MMP13 inh: 5.4; D1 mod confirm: 24680*; D1 ag no DA: 1492; Isoprot counter: 5164*

Results for COc1ccc(C2C3=C(CC(c4ccco4)CC3=O)Nc3ccccc3N2C(C)=O)cc1 (stereo unspecified) ?
D1 allo mod: -0.187; hDAT+cocaine: 1.41; AP complement: 4.1; Calb biofilm kill: 4.3; MMP13 inh: 0.0

What do the screens show for `O=c1oc(-c2cccs2)nc2ccc(Br)cc12`?
hDAT+cocaine: -0.257; Calb biofilm kill: 4.1

How did CCOC(=O)c1c(C)c(C(=O)Nc2cc(OC)ccc2OC)c(C)n1CC do in these assays?
D1 allo mod: 3.14*; hDAT+cocaine: 0.354; AP complement: 18.5; Calb biofilm kill: 0.4; MMP13 inh: -2.9; D1 mod confirm: 7504*; D1 ag no DA: 1448; Isoprot counter: 3508*

What do the screens show for `Cc1ccc(C2C(/C=C3/SC(=S)NC3=O)=C(c3cccs3)Oc3ccccc32)cc1` (stereo unspecified)?
hDAT+cocaine: -1.06; Calb biofilm kill: 3.1

How did CCOC(=O)c1[nH]c2ccccc2c1NC(=O)C(C)(C)C do in these assays?
D1 allo mod: 4.46*; hDAT+cocaine: -0.136; AP complement: 3.1; Calb biofilm kill: -1.6; MMP13 inh: -26.0; D1 mod confirm: 7700*; D1 ag no DA: 1592; Isoprot counter: 2504

How did O=c1c2cccc3c2c(nn1CN1CCOCC1)-c1ccccc1-3 do in these assays?
D1 allo mod: 5.3*; hDAT+cocaine: -0.137; AP complement: 14.0; MMP13 inh: -11.7; D1 mod confirm: 8092*; D1 ag no DA: 1824; Isoprot counter: 3352*

How did COc1ccc2[nH]c(=O)c(CN(Cc3cccs3)Cc3nnnn3C(C)(C)C)cc2c1 do in these assays?
D1 allo mod: 5.28*; hDAT+cocaine: 2.49*; AP complement: 3.6; Calb biofilm kill: 5.8; MMP13 inh: -6.9; D1 mod confirm: 7020*; D1 ag no DA: 1520; Isoprot counter: 2408

How did CCCCCCn1c(N(CC)CC)nc2c1c(=O)[nH]c(=O)n2C do in these assays?
D1 allo mod: 1.91; hDAT+cocaine: 0.601; AP complement: -26.1; Calb biofilm kill: 5.4; MMP13 inh: 3.9

Results for CCOc1cc(-c2c(C#N)c(N)nc3c2CCCC3C)ccc1O (stereo unspecified) ?
D1 allo mod: 5.54*; hDAT+cocaine: 2.39; AP complement: -4.9; Calb biofilm kill: -3.1; MMP13 inh: -3.3; D1 mod confirm: 8596*; D1 ag no DA: 1588; Isoprot counter: 3856*

What do the screens show for `COc1ccc(Cl)cc1Nc1nc(C)cc(C)c1C(N)=O`?
hDAT+cocaine: 0.547; Calb biofilm kill: 8.1

How did COc1ccc(NC(=O)c2nc[nH]c2C(=O)N[C@@H](C)c2ccccc2)cc1 do in these assays?
hDAT+cocaine: 2.72

Results for COC(=O)c1ccc(Sc2ccccc2NS(=O)(=O)c2ccc(OC)cc2)nc1 ?
hDAT+cocaine: -0.287

Results for CC1(C)Cc2c(c(-c3ccccc3)[nH]c(=O)c2C#N)CO1 ?
D1 allo mod: 7.2*; hDAT+cocaine: -0.968; AP complement: 9.0; Calb biofilm kill: -1.1; MMP13 inh: 4.2; D1 mod confirm: 17304*; D1 ag no DA: 1772; Isoprot counter: 4284*

How did O=C1C(Cl)=C(NCC2CCCO2)C(=O)N1C1CCCCC1 (stereo unspecified) do in these assays?
D1 allo mod: 4.35*; hDAT+cocaine: -0.0975; AP complement: 5.8; Calb biofilm kill: 3.5; MMP13 inh: 2.6; D1 mod confirm: 8656*; D1 ag no DA: 1704; Isoprot counter: 2776

Results for OCC[C@H]1C[C@@H](O)[C@H](O)[C@@]2(CCCO2)O1 ?
hDAT+cocaine: -1.71

What do the screens show for `CCOC(=O)N1CCN(C(=O)CN(C2CCCCC2)S(=O)(=O)c2c(C)cc(C)cc2C)CC1`?
hDAT+cocaine: 0.79; Calb biofilm kill: 3.0

High-throughput results (PubChem)
